Columns and labels:
Erythrocyte = experiment: Hemolytic activity in human RBC after 1 hr; assay type: ADME, cell-based
Summary of the method: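 Fresh human erythrocytes, diluted 10-fold in PBS pH 7.4, were mixed with equal volumes of peptide and held 1 h at 37 °C. After centrifugation at 1000g, supernatant hemoglobin was read at 576 nm. PBS set 0% and 0.1% Triton X-100 set 100% lysis. MHC is the concentration causing 10% hemolysis. At least three experiments were run, each in technical triplicate.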

Escherichia coli [1] = experiment: Antibacterial activity against Escherichia coli 1005 after 24 hrs; assay type: functional; settings: Escherichia coli, 1005, 24 h
Summary of the method: (§1)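 Broth microdilution. Mid-log bacteria in MHB at a final (0.5−1) × 10^5 CFU/mL were mixed with equal volumes of peptide serially diluted in 0.2% BSA. Plates were incubated 24 h at 37 °C and read at A492. MIC is the lowest concentration inhibiting 95% of growth. Each test was repeated at least 3 times.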

Candida albicans [2] = experiment: Fungicidal activity against Candida albicans SP3876 after 96 hrs; assay type: functional; settings: SP3876, 96 h, read-out: MFC99.9
Summary of the method: (§2)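 After the 48 h, 28 °C broth microdilution in MOPS-buffered RPMI 1640 (inoculum (0.5−1) × 10^3 CFU/mL), 50 μL from each well was plated on YM agar for a further 48 h at 28 °C. MFC is the lowest concentration killing at least 99.9% of cells. Triplicate, three biological replicates.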

Candida albicans [3] = experiment: Antifungal activity against Candida albicans cgmcc 2.2086 in presence of NaCl by broth dilution method; assay type: functional
Candida albicans [4] = experiment: Antifungal activity against Candida albicans cgmcc 2.2086 in presence of ZnCl2 by broth dilution method; assay type: functional
Candida tropicalis [5] = experiment: Fungicidal activity against Candida tropicalis cgmcc 2.1975 after 96 hrs; assay type: functional; settings: cgmcc 2.1975, 96 h, read-out: MFC99.9
Summary of the method: (§3)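 Wells from the 48 h, 28 °C RPMI 1640/MOPS microdilution plates were plated on YM agar and incubated a further 48 h at 28 °C. MFC is the lowest concentration killing at least 99.9% of cells. Run in triplicate with three biological replicates.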

Candida albicans [6] = experiment: Antifungal activity against Candida albicans cgmcc 2.2086 in presence of NH4Cl by broth dilution method; assay type: functional
Escherichia coli [7] = experiment: Antibacterial activity against Escherichia coli ATCC 25922 after 18 hrs in presence of ZnCl2 by broth dilution method; assay type: functional; settings: ATCC 25922, 18 h
Candida albicans [8] = experiment: Antifungal activity against Candida albicans SP3902 after 48 hrs by broth microdilution method; assay type: functional; settings: SP3902, 48 h
Summary of the method: (§4)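 Modified CLSI M27-A2 broth microdilution. Yeast at (0.5−1) × 10^3 CFU/mL in MOPS-buffered RPMI 1640 was mixed 1:1 with peptide serially diluted in 0.2% BSA and incubated 48 h at 28 °C. Absorbance was read at 492 nm; MIC is the lowest concentration inhibiting 95% of growth. Triplicate, three biological replicates.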

Candida albicans [9] = experiment: Antifungal activity against fluconazole-resistant Candida albicans 56452 after 48 hrs by broth microdilution method; assay type: functional; settings: Candida albicans, 56452, 48 h; summary of the method: as §4
[10] = Cytotoxicity against HEK293T cells assessed as cell viability at 2 to 64 uM after 24 hrs by MTT assay relative to control; assay type: cell-based, HEK-293T; settings: human, read-out: Activity
Summary of the method: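 MTT viability assay. RAW264.7 or HEK293T cells at (1.0−2.0) × 10^5 per well were exposed to a peptide concentration series for 24 h at 37 °C in 5% CO2. MTT was then added at 0.5 mg/mL final for 4 h; formazan was dissolved in DMSO and read at 570 nm. Results average three independent trials.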

Pichia kudriavzevii [11] = experiment: Antifungal activity against Candida krusei cgmcc 2.1857 after 48 hrs by broth microdilution method; assay type: functional; settings: cgmcc 2.1857, 48 h
Summary of the method: (§5)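 Modified CLSI M27-A2 broth microdilution. Yeast were suspended in MOPS-buffered RPMI 1640 at a final (0.5−1) × 10^3 CFU/mL and mixed 1:1 with peptide serially diluted in 0.2% BSA. Plates were incubated 48 h at 28 °C and read at A492. MIC is the lowest concentration giving 95% inhibition. Run in triplicate with three biological replicates.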

Candida albicans [12] = experiment: Fungicidal activity against Candida albicans SP3902 after 96 hrs; assay type: functional; settings: SP3902, 96 h, read-out: MFC99.9; summary of the method: as §2
Candida albicans [13] = experiment: Fungicidal activity against Candida albicans SP3903 after 96 hrs; assay type: functional; settings: SP3903, 96 h, read-out: MFC99.9; summary of the method: as §2
Candida albicans [14] = experiment: Fungicidal activity against Candida albicans isolated from alveolar fluid after 96 hrs; assay type: functional; settings: read-out: MFC99.9; summary of the method: as §2
Pichia kudriavzevii [15] = experiment: Fungicidal activity against Candida krusei cgmcc 2.1857 after 96 hrs; assay type: functional; settings: cgmcc 2.1857, 96 h, read-out: MFC99.9; summary of the method: as §3
[16] = Bactericidal activity against Salmonella pullorum ATCC 7913; assay type: functional, Salmonella enterica subsp. enterica serovar Pullorum; settings: Salmonella enterica, read-out: MBC99.9
Summary of the method: (§6)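 Wells from the 24 h, 37 °C MHB microdilution plates (bacteria at a final (0.5−1) × 10^5 CFU/mL; peptide diluted in 0.2% BSA) were plated on agar and incubated overnight. MBC is the lowest concentration killing >99.9% of cells. Each test was reproduced at least 3 times.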

Candida albicans [17] = experiment: Antifungal activity against Candida albicans cgmcc 2.2086 in presence of CaCl2 by broth dilution method; assay type: functional
Candida albicans [18] = experiment: Antifungal activity against Candida albicans 58288 after 48 hrs by broth microdilution method; assay type: functional; settings: Candida albicans, 58288, 48 h; summary of the method: as §4
Candida albicans [19] = experiment: Antifungal activity against Candida albicans cgmcc 2.2086 after 48 hrs by broth microdilution method; assay type: functional; settings: cgmcc 2.2086, 48 h; summary of the method: as §4
Staphylococcus aureus [20] = experiment: Bactericidal activity against Staphylococcus aureus ATCC 29213; assay type: functional; settings: read-out: MBC99.9; summary of the method: as §6
Candida albicans [21] = experiment: Antifungal activity against fluconazole-resistant Candida albicans 17546 after 48 hrs by broth microdilution method; assay type: functional; settings: Candida albicans, 17546, 48 h; summary of the method: as §4
Staphylococcus aureus [22] = experiment: Bactericidal activity against methicillin-resistant Staphylococcus aureus ATCC 4330; assay type: functional; settings: read-out: MBC99.9
Summary of the method: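 Bacteria at (0.5−1) × 10^5 CFU/mL in MHB were exposed to serially diluted peptide (0.2% BSA) for 24 h at 37 °C, then 50 μL aliquots were plated on agar overnight. MBC is the lowest concentration killing >99.9% of cells. At least 3 repeats.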

[23] = Antibacterial activity against Salmonella pullorum ATCC 7913 after 24 hrs; assay type: functional, Salmonella enterica subsp. enterica serovar Pullorum; settings: Salmonella enterica, ATCC 7913, 24 h; summary of the method: as §1
Staphylococcus aureus [24] = experiment: Bactericidal activity against Staphylococcus aureus ATCC 25923; assay type: functional; settings: read-out: MBC99.9; summary of the method: as §6
Candida parapsilosis = experiment: Fungicidal activity against Candida parapsilosis cgmcc 2.3989 after 96 hrs; assay type: functional; settings: Lodderomyces parapsilosis, cgmcc 2.3989, 96 h; read-out: MFC99.9; summary of the method: as §3
[25] = test system: Staphylococcus epidermidis; experiment: Bactericidal activity against Staphylococcus epidermidis ATCC 12228; assay type: functional; settings: read-out: MBC99.9; summary of the method: as §6
Candida tropicalis [26] = experiment: Antifungal activity against Candida tropicalis cgmcc 2.1975 after 48 hrs by broth microdilution method; assay type: functional; settings: cgmcc 2.1975, 48 h; summary of the method: as §5

With H-RRLRLLLRLRR-NH2 the HC10 (Erythrocyte) was over 128 µM, the MIC95 (Escherichia coli [1]) was 4 µM and the MFC (Candida albicans [2]) was 4 µM. The MIC (Candida albicans [3]) was 64 µM, the MIC (Candida albicans [4]) was 8 µM and the MFC (Candida tropicalis [5]) was 4 µM. For the same substance, the MIC (Candida albicans [6]) was 8 µM, the MIC (Escherichia coli [7]) was 4 µM and the MIC95 (Candida albicans [8]) was 4 µM. For the same substance, the MIC95 (Candida albicans [9]) was 4 µM, the viability at 24 h, up to 64 µM [10] was 70 to 80% and the MIC95 (Pichia kudriavzevii [11]) was 4 µM. For the same substance, the MFC (Candida albicans [12]) was 4 µM, the MFC (Candida albicans [13]) was 2 µM and the MFC (Candida albicans [14]) was 8 µM. It also gave an MFC (Pichia kudriavzevii [15]) of 8 µM, an MBC [16] of 8 µM and an MIC (Candida albicans [17]) of 64 µM. It also gave an MIC95 (Candida albicans [18]) of 8 µM, an MIC95 (Candida albicans [19]) of 8 µM and an MBC (Staphylococcus aureus [20]) of 16 µM. For the same substance, the MIC95 (Candida albicans [21]) was 8 µM, the MBC (Staphylococcus aureus [22]) was 16 µM and the MIC95 [23] was 2 µM. The MBC (Staphylococcus aureus [24]) was 8 µM, the MFC (Candida parapsilosis) was 64 µM and the MBC [25] was 4 µM. It also gave an MIC95 (Candida tropicalis [26]) of 2 µM.
Work on H-RRFRFFFRFRR-NH2 yielded an HC10 (Erythrocyte) of over 128 µM, an MIC95 (Escherichia coli [1]) of 4 µM and an MFC (Candida albicans [2]) of 4 µM. For the same substance, the MIC (Candida albicans [3]) was 16 µM, the MIC (Candida albicans [4]) was 4 µM and the MFC (Candida tropicalis [5]) was 2 µM. For the same substance, the MIC (Candida albicans [6]) was 4 µM, the MIC (Escherichia coli [7]) was 2 µM and the MIC95 (Candida albicans [8]) was 4 µM. The MIC95 (Candida albicans [9]) was 4 µM, the viability at 24 h, up to 64 µM [10] was 70 to 80% and the MIC95 (Pichia kudriavzevii [11]) was 2 µM. For the same substance, the MFC (Candida albicans [12]) was 4 µM, the MFC (Candida albicans [13]) was 2 µM and the MFC (Candida albicans [14]) was 8 µM. It also gave an MFC (Pichia kudriavzevii [15]) of 2 µM, an MBC [16] of 4 µM and an MIC (Candida albicans [17]) of 16 µM. For the same substance, the MIC95 (Candida albicans [18]) was 2 µM, the MIC95 (Candida albicans [19]) was 4 µM and the MBC (Staphylococcus aureus [20]) was 8 µM. The MIC95 (Candida albicans [21]) was 2 µM, the MBC (Staphylococcus aureus [22]) was 8 µM and the MIC95 [23] was 2 µM. It also gave an MBC (Staphylococcus aureus [24]) of 16 µM, an MFC (Candida parapsilosis) of 32 µM and an MBC [25] of 4 µM. The MIC95 (Candida tropicalis [26]) was 1 µM.
Work on H-RLRLLLRLR-NH2 yielded an HC10 (Erythrocyte) of over 128 µM, an MIC95 (Escherichia coli [1]) of 4 µM and an MFC (Candida albicans [2]) of 4 µM. For the same substance, the MIC (Candida albicans [3]) was 32 µM, the MIC (Candida albicans [4]) was 8 µM and the MFC (Candida tropicalis [5]) was 4 µM. It also gave an MIC (Candida albicans [6]) of 8 µM, an MIC (Escherichia coli [7]) of 8 µM and an MIC95 (Candida albicans [8]) of 4 µM. It also gave an MIC95 (Candida albicans [9]) of 8 µM, a viability at 24 h, up to 64 µM [10] of 70 to 80% and an MIC95 (Pichia kudriavzevii [11]) of 8 µM. It also gave an MFC (Candida albicans [12]) of 8 µM, an MFC (Candida albicans [13]) of 8 µM and an MFC (Candida albicans [14]) of 16 µM. It also gave an MFC (Pichia kudriavzevii [15]) of 8 µM, an MBC [16] of 8 µM and an MIC (Candida albicans [17]) of 64 µM. For the same substance, the MIC95 (Candida albicans [18]) was 8 µM, the MIC95 (Candida albicans [19]) was 8 µM and the MBC (Staphylococcus aureus [20]) was 8 µM. For the same substance, the MIC95 (Candida albicans [21]) was 16 µM, the MBC (Staphylococcus aureus [22]) was 4 µM and the MIC95 [23] was 4 µM. The MBC (Staphylococcus aureus [24]) was 8 µM, the MFC (Candida parapsilosis) was over 64 µM and the MBC [25] was 8 µM. The MIC95 (Candida tropicalis [26]) was 2 µM.
H-IIRRIRRII-NH2 showed an HC10 (Erythrocyte) of over 128 µM, an MIC95 (Escherichia coli [1]) of 16 µM and an MFC (Candida albicans [2]) of over 64 µM. The MIC (Candida albicans [3]) was 64 µM, the MIC (Candida albicans [4]) was 64 µM and the MFC (Candida tropicalis [5]) was 8 µM. The MIC (Candida albicans [6]) was 64 µM, the MIC (Escherichia coli [7]) was 32 µM and the MIC95 (Candida albicans [8]) was over 64 µM. It also gave an MIC95 (Candida albicans [9]) of 64 µM, a viability at 24 h, up to 64 µM [10] of 70 to 80% and an MIC95 (Pichia kudriavzevii [11]) of 16 µM. It also gave an MFC (Candida albicans [12]) of over 64 µM, an MFC (Candida albicans [13]) of over 64 µM and an MFC (Candida albicans [14]) of over 64 µM. For the same substance, the MFC (Pichia kudriavzevii [15]) was 16 µM, the MBC [16] was over 64 µM and the MIC (Candida albicans [17]) was 64 µM. For the same substance, the MIC95 (Candida albicans [18]) was over 64 µM, the MIC95 (Candida albicans [19]) was 64 µM and the MBC (Staphylococcus aureus [20]) was over 64 µM. For the same substance, the MIC95 (Candida albicans [21]) was over 64 µM, the MBC (Staphylococcus aureus [22]) was over 64 µM and the MIC95 [23] was 32 µM. The MBC (Staphylococcus aureus [24]) was over 64 µM, the MFC (Candida parapsilosis) was over 64 µM and the MBC [25] was over 64 µM. For the same substance, the MIC95 (Candida tropicalis [26]) was 4 µM.
